Assay results taken from ChEMBL document CHEMBL1145945, “Synthesis and biological evaluation of iodinated and fluorinated 9-(2-hydroxypropyl) and 9-(2-hydroxyethoxy)methyl purine nucleoside analogues” (J Med Chem, 2003).

Test system: MOLT-4
Assay: Inhibitory concentration required to inhibit human T-lymphocyte (Molt4/C8) cell line by 50%
Format: functional, cell-based
Conditions: not given

Structure (SMILES) | IC50 [µM]
CC(=O)OC(C)Cn1cnc2c(S)nc(N)nc21 (configuration not stated) | 370
CC(=O)OCCOCn1cnc2c(S)nc(N)nc21 | 8.9
COc1nc(I)nc2c1ncn2COCCO | > 500
CC(O)Cn1cnc2c(F)nc(N)nc21 (configuration not stated) | > 500
CC(=O)OCCOCn1cnc2c(S)nc(F)nc21 | 35
CC(=O)OC(C)Cn1cnc2c(Cl)nc(F)nc21 (configuration not stated) | 41
CC(O)Cn1cnc2c(S)nc(F)nc21 (configuration not stated) | > 500
CC(=O)OCCOCn1cnc2c(Cl)nc(I)nc21 | 9.4

Test system: HeLa
Assay: Inhibitory concentration required to inhibit cervical carcinoma (HeLa) cells by 50%
Format: functional, cell-based
Conditions: Homo sapiens
Method in brief: (§1)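 Monolayer cells in D-MEM or RPMI 1640 with 10% FBS, 37 °C, 5% CO2, seeded at 3 × 10⁴/mL. MTT read-out at 570 nm as % growth. IC50 by manual graphical fitting; mean ± SD, four parallel samples, three experiments.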

Structure (SMILES) | IC50 [µM]
CC(=O)OC(C)Cn1cnc2c(S)nc(N)nc21 (configuration not stated) | 89
CC(=O)OCCOCn1cnc2c(S)nc(N)nc21 | 5
COc1nc(I)nc2c1ncn2COCCO | > 500
CC(O)Cn1cnc2c(F)nc(N)nc21 (configuration not stated) | 63
CC(=O)OCCOCn1cnc2c(S)nc(F)nc21 | > 500
CC(=O)OC(C)Cn1cnc2c(Cl)nc(F)nc21 (configuration not stated) | 50
CC(O)Cn1cnc2c(S)nc(F)nc21 (configuration not stated) | > 500
CC(=O)OCCOCn1cnc2c(Cl)nc(I)nc21 | 398

Test system: HBL
Assay: Inhibitory concentration required to inhibit melanoma (HBL) cells by 50%
Format: functional, cell-based
Conditions: Homo sapiens
Method in brief: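 Monolayer culture in D-MEM or RPMI 1640 plus 10% FBS, 37 °C, 5% CO2. MTT assay at 570 nm, expressed as % growth. IC50 graphically fitted by hand; four parallel samples, three experiments.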

Structure (SMILES) | IC50 [µM]
CC(=O)OC(C)Cn1cnc2c(S)nc(N)nc21 (configuration not stated) | 630
CC(=O)OCCOCn1cnc2c(S)nc(N)nc21 | 15.8
COc1nc(I)nc2c1ncn2COCCO | > 500
CC(O)Cn1cnc2c(F)nc(N)nc21 (configuration not stated) | 25
CC(=O)OCCOCn1cnc2c(S)nc(F)nc21 | > 500
CC(=O)OC(C)Cn1cnc2c(Cl)nc(F)nc21 (configuration not stated) | 44.7
CC(O)Cn1cnc2c(S)nc(F)nc21 (configuration not stated) | > 500
CC(=O)OCCOCn1cnc2c(Cl)nc(I)nc21 | 19.9

Test system: CCRF-CEM
Assay: Inhibitory concentration required to inhibit human T-lymphocyte (CEM) cell line by 50%
Format: functional, cell-based
Conditions: not given

Structure (SMILES) | IC50 [µM]
CC(=O)OC(C)Cn1cnc2c(S)nc(N)nc21 (configuration not stated) | 381
CC(=O)OCCOCn1cnc2c(S)nc(N)nc21 | 7.5
COc1nc(I)nc2c1ncn2COCCO | > 500
CC(O)Cn1cnc2c(F)nc(N)nc21 (configuration not stated) | > 500
CC(=O)OCCOCn1cnc2c(S)nc(F)nc21 | 37
CC(=O)OC(C)Cn1cnc2c(Cl)nc(F)nc21 (configuration not stated) | 44
CC(O)Cn1cnc2c(S)nc(F)nc21 (configuration not stated) | > 500
CC(=O)OCCOCn1cnc2c(Cl)nc(I)nc21 | 11

Test system: FM3A (Mus musculus)
Assay: Inhibitory concentration required to inhibit mammary carcinoma (FM3A) cell line by 50%
Conditions: not given

Structure (SMILES) | IC50 [µM]
CC(O)Cn1cnc2c(F)nc(N)nc21 (configuration not stated) | > 500

Test system: HT-29
Assay: Inhibitory concentration required to inhibit human colon carcinoma (HT-29) cells by 50%
Format: functional, cell-based
Conditions: not given
Method in brief: as §1

Structure (SMILES) | IC50 [µM]
CC(=O)OC(C)Cn1cnc2c(S)nc(N)nc21 (configuration not stated) | > 500
CC(=O)OCCOCn1cnc2c(S)nc(N)nc21 | > 500
COc1nc(I)nc2c1ncn2COCCO | > 500
CC(O)Cn1cnc2c(F)nc(N)nc21 (configuration not stated) | > 500
CC(=O)OCCOCn1cnc2c(S)nc(F)nc21 | > 500
CC(=O)OC(C)Cn1cnc2c(Cl)nc(F)nc21 (configuration not stated) | 75.9
CC(O)Cn1cnc2c(S)nc(F)nc21 (configuration not stated) | > 500
CC(=O)OCCOCn1cnc2c(Cl)nc(I)nc21 | > 500

Test system: L1210
Assay: Inhibitory concentration required to inhibit murine leukemia (L1210) cell line by 50%
Format: functional, cell-based
Conditions: Mus musculus

Structure (SMILES) | IC50 [µM]
CC(=O)OC(C)Cn1cnc2c(S)nc(N)nc21 (configuration not stated) | 128
CC(=O)OCCOCn1cnc2c(S)nc(N)nc21 | 3.2
COc1nc(I)nc2c1ncn2COCCO | > 500
CC(O)Cn1cnc2c(F)nc(N)nc21 (configuration not stated) | > 500
CC(=O)OCCOCn1cnc2c(S)nc(F)nc21 | 40
CC(=O)OC(C)Cn1cnc2c(Cl)nc(F)nc21 (configuration not stated) | 37
CC(O)Cn1cnc2c(S)nc(F)nc21 (configuration not stated) | > 500
CC(=O)OCCOCn1cnc2c(Cl)nc(I)nc21 | 8.6

Test system: FM3A
Assay: Inhibitory concentration required to inhibit mammary carcinoma (FM3A) cell line by 50%
Format: functional, cell-based
Conditions: Mus musculus

Structure (SMILES) | IC50 [µM]
CC(=O)OC(C)Cn1cnc2c(S)nc(N)nc21 (configuration not stated) | 366
CC(=O)OCCOCn1cnc2c(S)nc(N)nc21 | 2
COc1nc(I)nc2c1ncn2COCCO | > 500
CC(=O)OCCOCn1cnc2c(S)nc(F)nc21 | 136
CC(=O)OC(C)Cn1cnc2c(Cl)nc(F)nc21 (configuration not stated) | 93
CC(O)Cn1cnc2c(S)nc(F)nc21 (configuration not stated) | > 500
CC(=O)OCCOCn1cnc2c(Cl)nc(I)nc21 | 34

Test system: SW-620
Assay: Inhibitory concentration required to inhibit human colon carcinoma (SW620) cells by 50%
Format: functional, cell-based
Conditions: not given
Method in brief: (§2)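 Cells grown as monolayers in D-MEM or RPMI 1640 with 10% FBS at 37 °C, 5% CO2, plated at 5 × 10⁴/mL. Viable cells by MTT absorbance at 570 nm. IC50 from manual graphical fit; mean ± SD of four parallel samples in three experiments.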

Structure (SMILES) | IC50 [µM]
CC(=O)OC(C)Cn1cnc2c(S)nc(N)nc21 (configuration not stated) | 0.16
CC(=O)OCCOCn1cnc2c(S)nc(N)nc21 | 4.2
COc1nc(I)nc2c1ncn2COCCO | > 500
CC(O)Cn1cnc2c(F)nc(N)nc21 (configuration not stated) | > 500
CC(=O)OCCOCn1cnc2c(S)nc(F)nc21 | > 500
CC(=O)OC(C)Cn1cnc2c(Cl)nc(F)nc21 (configuration not stated) | 8.9
CC(O)Cn1cnc2c(S)nc(F)nc21 (configuration not stated) | > 500
CC(=O)OCCOCn1cnc2c(Cl)nc(I)nc21 | 15.8

Test system: HEp-2
Assay: Inhibitory concentration required to inhibit laryngeal carcinoma (Hep2) cells by 50%
Format: functional, cell-based
Conditions: Homo sapiens
Method in brief: as §1

Structure (SMILES) | IC50 [µM]
CC(=O)OC(C)Cn1cnc2c(S)nc(N)nc21 (configuration not stated) | 10
CC(=O)OCCOCn1cnc2c(S)nc(N)nc21 | 4.9
COc1nc(I)nc2c1ncn2COCCO | > 500
CC(=O)OCCOCn1cnc2c(S)nc(F)nc21 | > 500
CC(=O)OC(C)Cn1cnc2c(Cl)nc(F)nc21 (configuration not stated) | 10
CC(O)Cn1cnc2c(S)nc(F)nc21 (configuration not stated) | > 500
CC(=O)OCCOCn1cnc2c(Cl)nc(I)nc21 | 56.2

Test system: WI-38
Assay: Inhibitory concentration required to inhibit diploid fibroblasts (WI38) by 50%
Format: functional, cell-based
Conditions: Homo sapiens
Method in brief: as §2

Structure (SMILES) | IC50 [µM]
CC(=O)OC(C)Cn1cnc2c(S)nc(N)nc21 (configuration not stated) | 0.4
CC(=O)OCCOCn1cnc2c(S)nc(N)nc21 | > 500
COc1nc(I)nc2c1ncn2COCCO | > 500
CC(O)Cn1cnc2c(F)nc(N)nc21 (configuration not stated) | > 500
CC(=O)OCCOCn1cnc2c(S)nc(F)nc21 | > 500
CC(=O)OC(C)Cn1cnc2c(Cl)nc(F)nc21 (configuration not stated) | 100
CC(O)Cn1cnc2c(S)nc(F)nc21 (configuration not stated) | > 500
CC(=O)OCCOCn1cnc2c(Cl)nc(I)nc21 | 63.1

Test system: not listed separately
Assay: Inhibitory concentration required to inhibit pancreatic carcinoma (MiaPaCa2) cells by 50%
Format: functional, Homo sapiens
Conditions: not given
Method in brief: as §1

Structure (SMILES) | IC50 [µM]
CC(=O)OC(C)Cn1cnc2c(S)nc(N)nc21 (configuration not stated) | 25
CC(=O)OCCOCn1cnc2c(S)nc(N)nc21 | > 500
COc1nc(I)nc2c1ncn2COCCO | > 500
CC(O)Cn1cnc2c(F)nc(N)nc21 (configuration not stated) | > 500
CC(=O)OCCOCn1cnc2c(S)nc(F)nc21 | > 500
CC(=O)OC(C)Cn1cnc2c(Cl)nc(F)nc21 (configuration not stated) | 93.3
CC(O)Cn1cnc2c(S)nc(F)nc21 (configuration not stated) | > 500
CC(=O)OCCOCn1cnc2c(Cl)nc(I)nc21 | > 500
